Experimental data published in ChEMBL document CHEMBL1137774, “Conjugation of 2-(1'-hexyloxyethyl)-2-devinylpyropheophorbide-a (HPPH) to carbohydrates changes its subcellular distribution and enhances photodynamic activity in vivo” (J Med Chem, 2009).

Legend:
[1] = Partition coefficient, log P of the compound; format: physicochemical; conditions: octanol/water
[2] = Photocytotoxicity against ABCG2-expressing mouse RIF cells xenografted in C3H mouse assessed as tumor control at 0.47 umol/kg, iv followed by exposure to irradiation at 48 J/cm2 relative to control; format: functional
How it was run: (§1)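 Mice bearing shoulder tumours (C3H/RIF, BALB/c/Colon26) injected intravenously at 0.47 μmol/kg. Tumours irradiated with 665 nm laser 24 h later at 135 J/cm², 75 mW/cm² or 48 J/cm², 7 mW/cm². Tumour volume by calipers, V=(L×W²)×0.5. Groups of 5–10 mice; curves compared by Cox–Mantel test.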

Colon 26 [3] = experiment: Photosensitizing activity in ABCG2-deficient mouse Colon 26 cells assessed as induction STAT3 covalent cross linking pretreated for 4 hrs followed by irradiation exposure to 665 nm light at 3 J/cm2 by Western blotting; format: functional, cell-based
How it was run: (§2)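 Cells incubated 4 h with PS at indicated concentrations in 10% FCS medium, exposed to 665 nm light at 3 J/cm², extracted immediately. STAT-3 cross-linked product detected by Western blot, relative level by densitometry.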

RIF = experiment: Photosensitizing activity in ABCG2-expressing mouse RIF cells assessed as induction STAT3 covalent cross linking pretreated for 4 hrs followed by irradiation exposure to 665 nm light at 3 J/cm2 by Western blotting; format: functional, cell-based; how it was run: as §2
[4] = Photocytotoxicity against ABCG2-expressing mouse RIF cells xenografted in C3H mouse assessed as tumor control at 0.47 umol/kg, iv followed by exposure to irradiation at 135 J/cm2 relative to control; format: functional; how it was run: as §1
Colon 26 [5] = experiment: Photocytotoxicity against ABCG2-deficient mouse Colon 26 cells xenografted in BALB/c mouse assessed as tumor control at 0.47 umol/kg, iv followed by exposure to irradiation at 48 J/cm2 relative to control; format: functional; how it was run: as §1
[6] = Drug uptake in ABCG2-expressing mouse RIF cells assessed as increase in mitochondrial localization at 3 uM for 24 hrs in presence of 10% FCS by fluorescence microscopy; format: ADME, cell-based; conditions: 2 µM, in the assay text read “2 uM” for “3 uM”
How it was run: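 RIF cells grown on poly-L-lysine-coated coverslips, co-incubated with PS and organelle trackers in 10% FCS medium for 3–4 h or 24 h, PBS-washed, imaged at 40× by inverted fluorescence microscopy. Trackers: MitoTracker Green 1 μM 1 h (mitochondria); LysoTracker Green 0.5 μM 0.5 h or 0.1 μm Fluospheres overnight (lysosomes); Bodipy C5 ceramide–albumin 5 μM (Golgi).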

Mus musculus = experiment: Skin toxicity in ABCG2-expressing mouse RIF cells xenografted in irradiation exposed C3H mouse assessed as foot response after 24 to 96 hrs; format: organism-based; conditions: in vivo

logP [1]: 6 | Drug uptake [6]: Active
SMILES: CCCCCCOC(C)c1c(C)c2cc3nc(c4c5[nH]c(cc6nc(cc1[nH]2)C(C)=C6CC)c(C)c5C(=O)C4)[C@@H](CCC(=O)O)[C@@H]3C (stereo partly drawn) [HPPH]
Activity [2]: 40% | Activity (Colon 26 [3]): Dose-dependent effect | Activity (RIF): Dose-dependent effect | Activity [4]: 50% | Activity (Colon 26 [5]): 30% | Activity (Mus musculus): Toxic
